Values belong to the compound of their own block, whether it stands above or below them. Calls of active or inactive are those of the source. The rule behind the calls is not given here.
Columns and labels:
Protease = Protease (Human immunodeficiency virus 1, UniProt Q9YQ12); experiment: Inhibition of HIV1 recombinant protease expressed in Escherichia coli using Abz-Ala-Arg-Val-Nle-Tyr(NO2)-Glu-Ala-Nle-NH2 as substrate by FRET assay
B16-F10 [1] = experiment: Induction of apoptosis in mouse B16F10 cells assessed as early apoptotic cells at IC50 after 72 hrs by annexin V-FITC/propidium iodide staining-based FACS analysis (reference value: 3.9 +/- 0.4%); format: functional
B16-F10 [2] = experiment: Induction of apoptosis in mouse B16F10 cells assessed as late apoptotic cells at 2 X IC50 after 72 hrs by annexin V-FITC/propidium iodide staining-based FACS analysis (reference value: 9.8 +/- 2.2%); format: functional
B16-F10 [3] = experiment: Cytotoxicity against mouse B16F10 cells after 72 hrs by MTT assay; format: functional, cell-based; details: B16-F10, 72 h
Method in brief: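 B16F10 cells (DMEM, 2 mM glutamine, 10% heat-inactivated FCS, penicillin/streptomycin; subconfluent) seeded at 11·10^3 per well and exposed to 0–80 µg/mL for 72 h. Compounds were diluted from a 10 mg/mL stock in 50% DMSO/PBS. MTT 0.5 mg/mL for 2 h, formazan dissolved in DMSO, absorbance at 550 nm. Viability is relative to untreated controls; IC50 from four assays of six replicates, mean ± S.E.M.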

B16-F10 [4] = experiment: Induction of apoptosis in mouse B16F10 cells assessed as early apoptotic cells at 2 X IC50 after 72 hrs by annexin V-FITC/propidium iodide staining-based FACS analysis (reference value: 3.9 +/- 0.4%); format: functional
B16-F10 [5] = experiment: Induction of apoptosis in mouse B16F10 cells assessed as total apoptotic cells at 2 X IC50 after 72 hrs by annexin V-FITC/propidium iodide staining-based FACS analysis (reference value: 13.7 +/- 2.7%); format: functional
B16-F10 [6] = experiment: Induction of apoptosis in mouse B16F10 cells assessed as total apoptotic cells at IC50 after 72 hrs by annexin V-FITC/propidium iodide staining-based FACS analysis (reference value: 13.7 +/- 2.7%); format: functional
B16-F10 [7] = experiment: Induction of apoptosis in mouse B16F10 cells assessed as necrotic cells at 2 X IC50 after 72 hrs by annexin V-FITC/propidium iodide staining-based FACS analysis (reference value: 4.0 +/- 0.6%); format: functional
B16-F10 [8] = experiment: Induction of apoptosis in mouse B16F10 cells assessed as normal cells at IC50 after 72 hrs by annexin V-FITC/propidium iodide staining-based FACS analysis (reference value: 77.9 +/- 1.5%); format: functional
B16-F10 [9] = experiment: Induction of apoptosis in mouse B16F10 cells assessed as necrotic cells at IC50 after 72 hrs by annexin V-FITC/propidium iodide staining-based FACS analysis (reference value: 4.0 +/- 0.6%); format: functional
B16-F10 [10] = experiment: Induction of apoptosis in mouse B16F10 cells assessed as normal cells at 2 X IC50 after 72 hrs by annexin V-FITC/propidium iodide staining-based FACS analysis (reference value: 77.9 +/- 1.5%); format: functional
B16-F10 [11] = experiment: Induction of apoptosis in mouse B16F10 cells assessed as late apoptotic cells at IC50 after 72 hrs by annexin V-FITC/propidium iodide staining-based FACS analysis (reference value: 9.8 +/- 2.2%); format: functional
B16-F10 [12] = experiment: Induction of ROS generation in mouse B16F10 cells at IC50 to 2 X IC50 after 72 hrs by rhodamine123/propidium iodide staining-based FACS analysis; format: functional, cell-based
Method in brief: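 B16F10 cells, 11·10^4 per well, treated 72 h at IC50 or 2×IC50, then given fresh medium with dihydrorhodamine 123 at a final 5 µg/mL for 30 min. Cells washed, resuspended in PBS and read by flow cytometry for Rh123 and PI fluorescence (excitation 500 nm, emission 536 nm). Rh123+ cells scored ROS-positive regardless of PI. Three experiments in duplicate, mean ± S.E.M.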

Chain of Protease (Q9YQ12 whole entry): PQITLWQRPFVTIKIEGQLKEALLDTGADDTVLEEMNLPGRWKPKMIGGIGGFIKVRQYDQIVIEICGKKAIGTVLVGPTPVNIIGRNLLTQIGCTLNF

IC50 (Protease): 1400 nM
SMILES: CC1(C)CC[C@]2(C(=O)O)CC[C@]3(C)C(=CC[C@@H]4[C@@]5(C)C[C@@H](OC(=O)CCCC(=O)O)[C@H](OC(=O)CCCC(=O)O)C(C)(C)[C@@H]5CC[C@]43C)[C@@H]2C1

IC50 (Protease): 1900 nM
SMILES: CC1(C)CC[C@]2(C(=O)O)CC[C@]3(C)C(=CC[C@@H]4[C@@]5(C)C[C@@H](OC(=O)CCC(=O)O)[C@H](OC(=O)CCC(=O)O)C(C)(C)[C@@H]5CC[C@]43C)[C@@H]2C1

IC50 (Protease): 14300 nM
SMILES: CC(C)(CC(=O)O)CC(=O)O[C@@H]1C[C@]2(C)[C@H]3CC=C4[C@@H]5CC(C)(C)CC[C@]5(C(=O)O)CC[C@@]4(C)[C@]3(C)CC[C@H]2C(C)(C)[C@H]1O

IC50 (Protease): 27500 nM
SMILES: CC(C)(CC(=O)O)CC(=O)O[C@@H]1C[C@]2(C)[C@H]3CC=C4[C@@H]5CC(C)(C)CC[C@]5(C(=O)O)CC[C@@]4(C)[C@]3(C)CC[C@H]2C(C)(C)[C@H]1OC(=O)CC(C)(C)CC(=O)O

Further lines, the compound ahead of its results:

SMILES: CC1(C)CC[C@]2(C(=O)OCc3ccccc3)CC[C@]3(C)C(=CC[C@@H]4[C@@]5(C)C[C@@H](OC(=O)c6ccccc6C(=O)O)[C@H](OC(=O)c6ccccc6C(=O)O)C(C)(C)[C@@H]5CC[C@]43C)[C@@H]2C1
IC50 (Protease): 1900 nM

SMILES: CC1(C)CC[C@]2(C(=O)OCc3ccccc3)CC[C@]3(C)C(=CC[C@@H]4[C@@]5(C)C[C@@H](O)[C@H](O)C(C)(C)[C@@H]5CC[C@]43C)[C@@H]2C1 [BENZYL MASLINATE]
Activity (B16-F10 [1]): 84.2%
Activity (B16-F10 [2]): 2.2%
IC50 (B16-F10 [3]): 19000 nM
Activity (B16-F10 [4]): 86.2%
Activity (B16-F10 [5]): 88.4%
Activity (B16-F10 [6]): 94.7%
Activity (B16-F10 [7]): 0.1%
Activity (B16-F10 [8]): 5%
Activity (B16-F10 [9]): 0.3%
Activity (B16-F10 [10]): 11.3%
Activity (B16-F10 [11]): 10.6%

SMILES: CC1(C)CC[C@]2(C(=O)O)CC[C@]3(C)C(=CC[C@@H]4[C@@]5(C)CC[C@H](OC(=O)c6ccccc6C(=O)O)C(C)(C)[C@@H]5CC[C@]43C)[C@@H]2C1
IC50 (Protease): 310 nM

SMILES: CC1(C)CC[C@]2(C(=O)OCc3ccccc3)CC[C@]3(C)C(=CC[C@@H]4[C@@]5(C)C[C@@H](OC(=O)CCC(=O)O)[C@H](O)C(C)(C)[C@@H]5CC[C@]43C)[C@@H]2C1
IC50 (Protease): 15600 nM

SMILES: CC(C)(CC(=O)O)CC(=O)O[C@H]1CC[C@]2(C)[C@H]3CC=C4[C@@H]5CC(C)(C)CC[C@]5(C(=O)O)CC[C@@]4(C)[C@]3(C)CC[C@H]2C1(C)C
IC50 (Protease): 700 nM

SMILES: CC1(C)CC[C@]2(C(=O)O)CC[C@]3(C)C(=CC[C@@H]4[C@@]5(C)CC[C@H](OC(=O)CCCC(=O)O)C(C)(C)[C@@H]5CC[C@]43C)[C@@H]2C1
IC50 (Protease): 560 nM

SMILES: CC1(C)CC[C@]2(C(=O)O)CC[C@]3(C)C(=CC[C@@H]4[C@@]5(C)C[C@@H](OC(=O)c6ccccc6C(=O)O)[C@H](OC(=O)c6ccccc6C(=O)O)C(C)(C)[C@@H]5CC[C@]43C)[C@@H]2C1
IC50 (Protease): 2300 nM

SMILES: CC(=O)O[C@@H]1C[C@]2(C)[C@H]3CC=C4[C@@H]5CC(C)(C)CC[C@]5(C(=O)O)CC[C@@]4(C)[C@]3(C)CC[C@H]2C(C)(C)[C@H]1OC(C)=O
Activity (B16-F10 [1]): 8.7%
Activity (B16-F10 [2]): 59.3%
IC50 (B16-F10 [3]): 44100 nM
Activity (B16-F10 [4]): 29.6%
Activity (B16-F10 [5]): 88.9%
Activity (B16-F10 [6]): 61.6%
Activity (B16-F10 [7]): 1.5%
Activity (B16-F10 [12]): Active
Activity (B16-F10 [8]): 31.4%
Activity (B16-F10 [9]): 7.1%
Activity (B16-F10 [10]): 9.7%
Activity (B16-F10 [11]): 52.9%

SMILES: CC1(C)CC[C@]2(C(=O)O)CC[C@]3(C)C(=CC[C@@H]4[C@@]5(C)CC[C@H](OC(=O)c6ccccc6)C(C)(C)[C@@H]5CC[C@]43C)[C@@H]2C1
Activity (B16-F10 [1]): 14%
Activity (B16-F10 [2]): 50.5%
IC50 (B16-F10 [3]): 162000 nM
Activity (B16-F10 [4]): 9.5%
Activity (B16-F10 [5]): 60%
Activity (B16-F10 [6]): 51.6%
Activity (B16-F10 [7]): 8.5%
Activity (B16-F10 [12]): Active
Activity (B16-F10 [8]): 44.6%
Activity (B16-F10 [9]): 3.8%
Activity (B16-F10 [10]): 31.6%
Activity (B16-F10 [11]): 37.6%

Reference: ChEMBL document CHEMBL3124882, “Semi-synthesis of acylated triterpenes from olive-oil industry wastes for the development of anticancer and anti-HIV agents” (Eur J Med Chem, 2014)
